Measurements published in ChEMBL document CHEMBL5715938, “The protein kinase Cbeta-selective inhibitor, Enzastaurin (LY317615.HCl), suppresses signaling through the AKT pathway, induces apoptosis, and suppresses growth of human colon cancer and glioblastoma xenografts” (Cancer Res, 2005).
The source made the active and inactive calls. The calls are words filed in the database; no cut-off is given here.

What was measured:
[1] = tested on: HCT-116; assay: Induction of apoptosis in human HCT-116 cells assessed as increase in oligonucleosomal fragmentation at 1 to 4 micromol/L incubated for 48 hrs by ELISA method; type: functional, cell-based; details: dose 1-4 µmol/L
In short: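 Oligonucleosomal fragmentation by Cell Death Detection ELISA-plus; 5,000 cells/well in 1% FBS medium, treated 48 h (range studied 0.1–10 μmol/L); absorbance normalized to control-treated cells to give nucleosomal enrichment factor.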

[2] = tested on: MOLT-4; assay: Antiproliferative activity against human MOLT-4 cells assessed as reduction in cell growth upto 10 uM measured after 6 days by propidium iodide staining based analysis; type: functional; details: time 6.0 day
In short: (§1)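 ATCC-sourced lines grown without antibiotics; 1,000 cells/well in 1% FBS medium, refed ±drug on days 1 and 4 over a 6-day course. On day 7, propidium iodide (10 μg/mL in D-PBS) read after 30 min for nonviable cells, plate frozen at -80°C 2 h, thawed and reread; proliferative index = postfreeze minus prefreeze signal.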

[3] = molecular target: RAC-beta serine/threonine-protein kinase (Homo sapiens) (UniProt P31751); assay: Inhibition of PKBbeta (unknown origin) at 1 micromol/L relative to control; details: dose 1.0 µmol/L
RAC-beta serine/threonine-protein kinase (Homo sapiens), sequence (P31751 whole entry): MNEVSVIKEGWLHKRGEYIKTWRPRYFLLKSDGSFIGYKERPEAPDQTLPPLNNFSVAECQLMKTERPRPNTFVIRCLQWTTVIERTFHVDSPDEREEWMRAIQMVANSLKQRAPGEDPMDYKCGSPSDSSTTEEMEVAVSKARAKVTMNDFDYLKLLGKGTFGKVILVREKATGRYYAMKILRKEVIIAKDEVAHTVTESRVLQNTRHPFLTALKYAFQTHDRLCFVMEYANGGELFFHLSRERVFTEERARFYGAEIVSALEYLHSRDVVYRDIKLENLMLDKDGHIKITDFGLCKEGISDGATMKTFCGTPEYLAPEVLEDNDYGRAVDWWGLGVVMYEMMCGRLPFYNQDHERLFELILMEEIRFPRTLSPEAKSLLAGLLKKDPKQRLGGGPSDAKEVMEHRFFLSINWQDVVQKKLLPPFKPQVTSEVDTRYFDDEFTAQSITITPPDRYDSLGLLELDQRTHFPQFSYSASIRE
In short: (§2)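 Commercial kinase profiler panel run to the provider's protocol, with the compound tested at 1 µmol/L. Activity is expressed as percent of kinase activity without compound.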

[4] = Antitumor activity against human HCT116 cells implanted in athymic nude mouse assessed as reduction in GSK3beta phosphorylation at serine 9 residue at 75 mg/kg, po administered twice daily measured after 2 to 4 hrs by ELISA method relative to control; parameters: scale not given: the % may be the effect or the level left; details: time 2-4 hrs
[5] = tested on: K562; assay: Antiproliferative activity against human K562 cells assessed as reduction in cell growth upto 10 uM measured after 6 days by propidium iodide staining based analysis; type: functional; details: time 6.0 day; in short: as §1
[6] = molecular target: Mitogen-activated protein kinase 13 (Homo sapiens) (UniProt O15264); assay: Inhibition of SAPK4 (unknown origin) at 1 micromol/L relative to control; details: dose 1.0 µmol/L; in short: as §2
Mitogen-activated protein kinase 13 (Homo sapiens), sequence (O15264 whole entry): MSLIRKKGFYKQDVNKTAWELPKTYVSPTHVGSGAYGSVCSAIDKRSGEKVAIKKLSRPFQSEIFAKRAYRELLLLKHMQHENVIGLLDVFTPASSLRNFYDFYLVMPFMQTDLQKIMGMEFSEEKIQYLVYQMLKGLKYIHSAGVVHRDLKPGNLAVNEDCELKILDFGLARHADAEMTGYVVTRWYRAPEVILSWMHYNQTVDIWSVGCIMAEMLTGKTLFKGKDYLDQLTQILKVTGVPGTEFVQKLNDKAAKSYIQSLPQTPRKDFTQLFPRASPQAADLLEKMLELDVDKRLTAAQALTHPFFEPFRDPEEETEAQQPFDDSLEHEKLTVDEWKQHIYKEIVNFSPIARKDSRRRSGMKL

[7] = tested on: NCI-H23; assay: Antiproliferative activity against human NCI-H23 cells assessed as reduction in cell growth upto 10 uM measured after 6 days by propidium iodide staining based analysis; type: functional; details: time 6.0 day; in short: as §1
[8] = tested on: Hs-578T; assay: Antiproliferative activity against human Hs-578T cells assessed as reduction in cell growth upto 10 uM measured after 6 days by propidium iodide staining based analysis; type: functional; details: time 6.0 day; in short: as §1
[9] = tested on: SK-OV-3; assay: Antiproliferative activity against human SK-OV-3 cells assessed as reduction in cell growth upto 10 uM measured after 6 days by propidium iodide staining based analysis; type: functional; details: time 6.0 day; in short: as §1
[10] = molecular target: Fibroblast growth factor receptor 3 (Homo sapiens) (UniProt P22607); assay: Inhibition of FGFR3 (unknown origin) at 1 micromol/L relative to control; details: dose 1.0 µmol/L
Fibroblast growth factor receptor 3 (Homo sapiens), sequence (P22607 23-806 limits assumed): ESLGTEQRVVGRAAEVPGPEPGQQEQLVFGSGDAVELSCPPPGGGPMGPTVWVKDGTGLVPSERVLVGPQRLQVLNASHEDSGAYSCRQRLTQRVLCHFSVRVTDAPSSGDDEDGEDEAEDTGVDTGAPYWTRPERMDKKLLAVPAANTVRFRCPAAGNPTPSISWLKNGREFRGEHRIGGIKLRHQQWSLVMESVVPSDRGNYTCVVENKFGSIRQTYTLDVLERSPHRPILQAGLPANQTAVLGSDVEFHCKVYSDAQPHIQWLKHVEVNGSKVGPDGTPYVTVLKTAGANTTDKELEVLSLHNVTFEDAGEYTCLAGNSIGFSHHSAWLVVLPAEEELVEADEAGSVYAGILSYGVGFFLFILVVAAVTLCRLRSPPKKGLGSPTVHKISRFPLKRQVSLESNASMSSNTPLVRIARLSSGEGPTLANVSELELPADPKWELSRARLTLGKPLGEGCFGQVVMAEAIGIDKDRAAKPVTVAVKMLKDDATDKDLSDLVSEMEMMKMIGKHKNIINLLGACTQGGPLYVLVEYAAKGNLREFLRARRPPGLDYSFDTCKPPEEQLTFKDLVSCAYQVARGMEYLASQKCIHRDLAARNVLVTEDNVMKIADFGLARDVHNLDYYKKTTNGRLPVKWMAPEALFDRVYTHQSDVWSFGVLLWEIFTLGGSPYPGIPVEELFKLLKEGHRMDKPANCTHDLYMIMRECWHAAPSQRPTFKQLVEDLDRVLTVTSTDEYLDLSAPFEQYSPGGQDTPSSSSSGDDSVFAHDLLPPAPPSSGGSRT
In short: (§3)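 Upstate Kinase Profiler panel at 1 μmol/L drug, run per provider; data expressed as percent of kinase activity without drug.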

[11] = tested on: HCT-116; assay: Antitumor activity against human HCT-116 cells xenografted in athymic nude mouse assessed as reduction in GSK3beta phosphorylation at serine 9 residue at 75 mg/kg, po administered twice daily measured after 12 hrs by Western blotting analysis; type: functional, organism-based
[12] = tested on: NCI-H322M; assay: Antiproliferative activity against human NCI-H322M cells assessed as reduction in cell growth upto 10 uM measured after 6 days by propidium iodide staining based analysis; type: functional; details: time 6.0 day; in short: as §1
[13] = molecular target: Protein kinase C theta type (Homo sapiens) (UniProt Q04759); assay: Inhibition of PKCteta (unknown origin) at 1 micromol/L relative to control; details: dose 1.0 µmol/L; in short: as §2
Protein kinase C theta type (Homo sapiens), sequence (Q04759 whole entry, looked up): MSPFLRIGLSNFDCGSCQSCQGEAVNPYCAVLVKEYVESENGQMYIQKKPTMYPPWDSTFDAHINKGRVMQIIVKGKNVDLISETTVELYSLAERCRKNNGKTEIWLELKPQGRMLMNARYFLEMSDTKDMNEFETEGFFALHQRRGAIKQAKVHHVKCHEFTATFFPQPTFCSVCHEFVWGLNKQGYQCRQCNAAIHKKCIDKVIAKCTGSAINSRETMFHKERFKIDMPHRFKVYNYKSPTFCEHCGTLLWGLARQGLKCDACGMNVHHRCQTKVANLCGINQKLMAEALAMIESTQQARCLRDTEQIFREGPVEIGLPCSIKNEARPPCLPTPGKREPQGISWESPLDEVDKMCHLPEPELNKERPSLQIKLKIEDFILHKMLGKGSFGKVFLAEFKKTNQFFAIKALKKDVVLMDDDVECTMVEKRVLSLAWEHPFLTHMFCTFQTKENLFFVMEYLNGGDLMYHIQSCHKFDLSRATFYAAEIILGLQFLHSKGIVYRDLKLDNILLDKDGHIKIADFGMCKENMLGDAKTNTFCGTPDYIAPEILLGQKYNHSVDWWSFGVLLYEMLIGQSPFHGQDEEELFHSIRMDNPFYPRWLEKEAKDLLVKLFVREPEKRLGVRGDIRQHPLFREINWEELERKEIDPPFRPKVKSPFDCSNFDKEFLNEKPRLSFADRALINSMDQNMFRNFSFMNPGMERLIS

[14] = tested on: HCT-116; assay: Antitumor activity against human HCT-116 cells xenografted in athymic nude mouse assessed as reduction in GSK3beta phosphorylation at serine 9 residue at 75 mg/kg, po administered twice daily measured after 30 mins by ELISA method relative to control; type: functional; parameters: scale not given: the % may be the effect or the level left; details: 0.5 h
In short: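 HCT116-bearing nude mice, 75 mg/kg by gavage; tumors and PBMCs harvested 0.5, 2, 4, 8 h post-dose, n = 5 per time point. PBMCs from five mice pooled via CPT tube. Lysates assayed by pGSK3β Ser9 immunometric ELISA (tumor 400–600 μg, PBMC 50–100 μg protein/well); percent of vehicle control, Dunnett/ANOVA.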

[15] = tested on: HCT-116; assay: Inhibition of ribosomal protein S6 phosphorylation at serine 240/244 residue in human HCT-116 cells at 1 micromol/L upto 4 hrs by Western blotting analysis; type: cell-based; details: dose 1.0 µmol/L
In short: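 HCT116 cells from ATCC were grown in FBS-containing medium without antibiotics. They were lysed in cell extraction buffer with protease inhibitor cocktails, and protein was measured by DC assay. Western blotting used phospho-S6 Ser240/244 and total S6 ribosomal protein antibodies.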

[16] = molecular target: Protein kinase C iota type (Homo sapiens) (UniProt P41743); assay: Inhibition of PKCIota (unknown origin) at 1 micromol/L relative to control; details: dose 1.0 µmol/L
Protein kinase C iota type (Homo sapiens), sequence (P41743 whole entry): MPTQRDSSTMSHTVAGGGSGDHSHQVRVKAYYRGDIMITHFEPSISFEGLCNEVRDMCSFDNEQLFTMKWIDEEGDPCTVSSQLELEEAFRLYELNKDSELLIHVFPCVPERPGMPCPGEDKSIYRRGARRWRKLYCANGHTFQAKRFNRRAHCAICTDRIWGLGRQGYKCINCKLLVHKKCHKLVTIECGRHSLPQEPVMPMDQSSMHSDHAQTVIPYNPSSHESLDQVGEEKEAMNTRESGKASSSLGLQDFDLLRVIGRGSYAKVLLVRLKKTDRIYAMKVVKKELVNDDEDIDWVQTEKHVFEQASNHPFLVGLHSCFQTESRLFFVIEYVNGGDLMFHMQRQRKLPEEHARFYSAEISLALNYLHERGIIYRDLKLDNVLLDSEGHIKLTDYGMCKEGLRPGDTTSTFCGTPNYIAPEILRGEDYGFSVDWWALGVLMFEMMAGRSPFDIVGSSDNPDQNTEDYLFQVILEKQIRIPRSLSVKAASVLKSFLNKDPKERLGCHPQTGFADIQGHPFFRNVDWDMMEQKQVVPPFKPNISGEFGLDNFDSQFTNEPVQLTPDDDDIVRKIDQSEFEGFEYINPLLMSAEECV
In short: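 Commercial kinase profiling panel run by the provider's protocol at a single inhibitor concentration of 1 µmol/L. Activity expressed as percent of kinase activity without inhibitor.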

[17] = tested on: PC-3; assay: Antiproliferative activity against human PC-3 cells assessed as reduction in cell growth upto 10 uM measured after 6 days by propidium iodide staining based analysis; type: functional; details: time 6.0 day; in short: as §1
[18] = molecular target: Mitogen-activated protein kinase 1 (Homo sapiens) (UniProt P28482); assay: Inhibition of MAPK1 (unknown origin) at 1 micromol/L relative to control; details: dose 1.0 µmol/L; in short: as §3
Mitogen-activated protein kinase 1 (Homo sapiens), sequence (P28482 whole entry): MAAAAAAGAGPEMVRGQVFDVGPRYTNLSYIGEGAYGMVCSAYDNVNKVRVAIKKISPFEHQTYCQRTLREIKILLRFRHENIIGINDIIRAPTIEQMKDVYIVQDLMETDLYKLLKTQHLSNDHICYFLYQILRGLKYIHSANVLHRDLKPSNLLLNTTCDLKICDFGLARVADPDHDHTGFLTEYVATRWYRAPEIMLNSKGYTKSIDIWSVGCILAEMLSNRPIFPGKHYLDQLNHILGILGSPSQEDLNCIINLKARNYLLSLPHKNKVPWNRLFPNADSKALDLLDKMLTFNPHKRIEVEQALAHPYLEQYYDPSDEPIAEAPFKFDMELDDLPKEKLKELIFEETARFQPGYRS

[19] = molecular target: Mitogen-activated protein kinase 11 (Homo sapiens) (UniProt Q15759); assay: Inhibition of SAPK2b (unknown origin) at 1 micromol/L relative to control; details: dose 1.0 µmol/L; in short: as §2
Mitogen-activated protein kinase 11 (Homo sapiens), sequence (Q15759 whole entry): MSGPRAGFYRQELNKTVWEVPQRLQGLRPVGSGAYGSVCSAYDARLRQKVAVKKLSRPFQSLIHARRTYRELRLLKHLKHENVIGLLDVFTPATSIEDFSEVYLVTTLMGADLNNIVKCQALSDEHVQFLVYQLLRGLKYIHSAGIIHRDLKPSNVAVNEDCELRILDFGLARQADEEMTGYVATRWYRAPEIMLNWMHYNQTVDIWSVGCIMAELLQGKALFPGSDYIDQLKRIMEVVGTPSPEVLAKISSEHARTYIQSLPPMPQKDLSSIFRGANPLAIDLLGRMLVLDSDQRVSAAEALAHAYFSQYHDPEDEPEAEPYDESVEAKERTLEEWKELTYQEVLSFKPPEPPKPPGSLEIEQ

[20] = organism: Homo sapiens; assay: Inhibition of p70S6K (unknown origin) at 1 micromol/L relative to control; details: dose 1.0 µmol/L; in short: as §2
[21] = tested on: RXF 393; assay: Antiproliferative activity against human RXF 393 cells assessed as reduction in cell growth upto 10 uM measured after 6 days by propidium iodide staining based analysis; type: functional; details: time 6.0 day; in short: as §1
[22] = molecular target: Protein kinase C gamma type (Homo sapiens, UniProt P05129); assay: Inhibition of recombinant human PKCgamma using myelin basic protein as substrate incubated for 60 mins in presence of […] and ATP by microbeta scintillation counter analysis
In short: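 Radiometric filter-plate assay with recombinant human PKCγ (128 pmol/L) phosphorylating myelin basic protein (0.25 mg/mL). Buffer: 90 mmol/L HEPES pH 7.5, 5 mmol/L MgCl2, 100 µmol/L CaCl2, phosphatidylserine, diacylglycerol, 0.001% Triton X-100, 4% DMSO, 30 µmol/L ATP plus 32P-ATP. Enzyme added to start; ran 60 min at room temperature; H3PO4 quench; phosphocellulose capture. IC50 from a three-variable logistic fit to a 10-point series, 1–2,000 nmol/L.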

[23] = tested on: HOP-62; assay: Antiproliferative activity against human HOP-62 cells assessed as reduction in cell growth upto 10 uM measured after 6 days by propidium iodide staining based analysis; type: functional; details: time 6.0 day; in short: as §1
[24] = tested on: HCT-116; assay: Inhibition of ERK in human HCT-116 cells at 1 micromol/L measured upto 4 hrs by Western blotting analysis; type: cell-based; details: dose 1.0 µmol/L
In short: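 Cultured tumor cells treated with 1 μmol/L drug; lysates in cell extraction buffer with protease inhibitors, western blotted with phospho-specific antibodies (pGSK3β Ser9, pAKT Thr308, phospho-ERK) alongside total GSK3β/AKT.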

[25] = tested on: 786-0; assay: Antiproliferative activity against human 786-0 cells assessed as reduction in cell growth upto 10 uM measured after 6 days by propidium iodide staining based analysis; type: functional; details: time 6.0 day; in short: as §1

In the case of `Cl.Cn1cc(C2=C(c3cn(C4CCN(Cc5ccccn5)CC4)c4ccccc34)C(=O)NC2=O)c2ccccc21` [ENZASTAURIN HYDROCHLORIDE], the Activity [1] is reported as “Active”, the Activity [2] is reported as “Active” and the % control activity [3] is reported as 100%. The Activity [4] was greater than 60%, the Activity [5] was “Active” and the % control activity [6] was 97%. For the same compound, the Activity [7] was “inactive”, the Activity [8] was “inactive” and the Activity [9] was “inactive”. For the same compound, the % control activity [10] was 82%, the Activity [11] was “inactive” and the Activity [12] was “inactive”. The % control activity [13] was 2%, the Activity [14] was 50% and the inhibition [15] was “Active”. The % control activity [16] was 91%, the Activity [17] was “Active” and the % control activity [18] was 114%. For the same compound, the % control activity [19] was 96%, the % control activity [20] was 52% and the Activity [21] was “inactive”. For the same compound, the IC50 [22] was 83 nM, the Activity [23] was “inactive” and the inhibition [24] was “inactive”. The Activity [25] was “inactive”.
